The term IC50 denotes the concentration that inhibits the measured activity by half. One may read the CC50 as the concentration that lowers cell viability or growth by half. As a reminder, the EC50 is the concentration that produces a half-maximal response. Low values mean higher potency in that assay, high ones lower potency in that assay.

Here are results for 25 molecules from ChEMBL document CHEMBL2203025, “6,7-Dihydroxy-1-oxoisoindoline-4-sulfonamide-containing HIV-1 integrase inhibitors” (Bioorg Med Chem Lett, 2012).

The target in data set [1] is T1, Human immunodeficiency virus type 1 integrase (Human immunodeficiency virus 1, UniProt Q7ZJM1). The data set is described as follows: Inhibition of HIV1 recombinant integrase 3' processing activity using [32P]-labeled oligonucleotide a substrate after 30 mins by electrophoretic analysis. Summed up: (§1)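 Gel-based IN assay run in vitro with Mg2+ as cofactor. IC50 values were determined separately for the 3'-processing and strand transfer reactions.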

Data set [2] has as its target T1, Human immunodeficiency virus type 1 integrase. The data set is described as follows: Inhibition of HIV1 recombinant integrase strand transfer activity using [32P]-labeled oligonucleotide a substrate after 30 mins by electrophoretic analysis. Summed up: as §1
The next data set deals with HOS. Briefly: Cytotoxicity against human HOS cells assessed as reduction in ATP level. The class given is cell-based.
The subject of data set [3] is Human immunodeficiency virus 1. The data set is described as follows: Ratio of EC50 for HIV1 expressing integrase Y143R mutant to EC50 for HIV1 expressing wild type integrase. The data set is classed as functional.
Data set [4] concerns Human immunodeficiency virus 1. Briefly: Antiviral activity against HIV1 expressing wild type integrase infected in HOS cells. The following applies: Human immunodeficiency virus 1, HOS. The data set is classed as functional, organism-based. Summed up:
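HOS cells infected with a lentiviral vector carrying wild-type IN; EC50 from the infected cells.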

Data set [5] can be described thus: Selectivity index, ratio of CC50 for human HOS cells to EC50 for HIV1 expressing wild type integrase. The data set is classed as toxicity, cell-based. The following applies: read-out: Ratio CC50/EC50.

T1 sequence (Q7ZJM1 whole entry): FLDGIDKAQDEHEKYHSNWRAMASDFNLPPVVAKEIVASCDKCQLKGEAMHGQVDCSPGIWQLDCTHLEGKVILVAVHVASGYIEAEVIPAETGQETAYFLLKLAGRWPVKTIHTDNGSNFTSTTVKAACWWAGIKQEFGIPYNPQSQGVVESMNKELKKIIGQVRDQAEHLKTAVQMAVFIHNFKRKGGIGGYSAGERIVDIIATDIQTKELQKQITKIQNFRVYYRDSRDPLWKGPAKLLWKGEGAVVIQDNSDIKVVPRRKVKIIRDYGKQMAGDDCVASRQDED

As for `CN(C)CCCNS(=O)(=O)c1cc(O)c(O)c2c1CN(Cc1ccc(F)c(Cl)c1)C2=O`, the IC50 in data set [1] turned out to be 15.9 µM; in data set [2], 0.24 µM.
Consider `CN(C)S(=O)(=O)c1c(O)c(O)c(O)c2c1CN(Cc1ccc(F)c(Cl)c1)C2=O`, for which the IC50 was found to be 7.6 µM in data set [1] and 0.26 µM in data set [2]. For the same molecule, in the data set on HOS, the CC50 came to 4.6 µM. Further, the “Ratio EC50” value in data set [3] is listed as 2. The molecule further gave an EC50 in data set [4] of 0.159 µM. Also, the selectivity ratio in data set [5] came out at 29.
`CN(C)S(=O)(=O)c1ccc(-c2c(O)c(O)c3c(c2S(=O)(=O)N(C)C)CN(Cc2ccc(F)c(Cl)c2)C3=O)cc1`: the IC50 in data set [1] stood at 35.2 µM; in data set [2] it was 0.25 µM. The CC50 in the data set on HOS came out at 2.8 µM. In addition, in data set [3], the “Ratio EC50” value came out at 4. Besides, the EC50 in data set [4] turned out to be 0.132 µM. Also, in data set [5], the selectivity ratio was determined as 21.
On to `Cc1cc2c(c(O)c1O)C(=O)N(Cc1ccc(F)c(Cl)c1)C2`, for which the IC50 in data set [1] was above 111 µM; in data set [2] it was 11.5 µM.
Taken in the same sequence, the figures for `CCCCc1cc2c(c(O)c1O)C(=O)N(Cc1ccc(F)c(Cl)c1)C2` were above 111 µM and 6.8 µM.
Consider `CC(C)c1cc2c(c(O)c1O)C(=O)N(Cc1ccc(F)c(Cl)c1)C2`, for which the IC50 in data set [1] is above 111 µM; in data set [2] it was 5.4 µM.
Turning to `O=C1c2c(cc(-c3ccccc3)c(O)c2O)CN1Cc1ccc(F)c(Cl)c1`, the 50% inhibitory concentration (IC50) was above 111 µM in data set [1] and 0.87 µM in data set [2].
Turning to `O=C1c2c(cc(O)c(O)c2O)CN1Cc1ccc(F)c(Cl)c1`, the values for the IC50 in data set [1] and in data set [2] were 36 µM and 1.5 µM, respectively.
Taken in the same sequence, the figures for `CN(C)S(=O)(=O)c1ccc(-c2cc3c(c(O)c2O)C(=O)N(Cc2ccc(F)c(Cl)c2)C3)cc1` were above 111 µM and 0.4 µM.
`CNS(=O)(=O)c1cc(O)c(O)c2c1CN(Cc1ccc(F)c(Cl)c1)C2=O`: the figures for the IC50 in data set [1] and in data set [2] were 17.5 µM and 0.12 µM, respectively. For the same molecule, the 50% cytotoxic concentration (CC50) in the data set on HOS was found to be 4.3 µM. In data set [3], the “Ratio EC50” value was 1. In addition, in data set [4], the midpoint of the response, the EC50, lay at 0.04 µM. Besides, the selectivity ratio in data set [5] turned out to be 108.
Consider `CCN(CC)S(=O)(=O)c1cc(O)c(O)c2c1CN(Cc1ccc(F)c(Cl)c1)C2=O`, for which the IC50 came to 9.5 µM in data set [1] and 0.054 µM in data set [2]. Moreover, the CC50 with HOS turned out to be 8.4 µM. Also, in data set [3], the “Ratio EC50” value is listed as 3. The molecule also returned an EC50 in data set [4] of 0.017 µM. In data set [5], the selectivity ratio is 494.
`O=C1c2c(O)c(O)cc(S(=O)(=O)NCCCBr)c2CN1Cc1ccc(F)c(Cl)c1`: the IC50 in data set [1] was 14.7 µM; in data set [2] it was 0.11 µM. Further, in the data set with HOS, the CC50 came out at 4.6 µM. Besides, the “Ratio EC50” value in data set [3] is listed as 1. Besides, the EC50 in data set [4] turned out to be 0.093 µM. In addition, the selectivity ratio in data set [5] came out at 49.
In the case of `O=C1c2c(O)c(O)cc(S(=O)(=O)NCCN3CCOCC3)c2CN1Cc1ccc(F)c(Cl)c1`, the values for the IC50 in data set [1] and in data set [2] were 30.2 µM and 0.32 µM, respectively.
Take `O=C1c2c(O)c(O)cc(S(=O)(=O)NCCN3CCNCC3)c2CN1Cc1ccc(F)c(Cl)c1`: the IC50 in data set [1] is 19.3 µM; in data set [2], 0.31 µM.
In the case of `O=C1c2c(O)c(O)cc(S(=O)(=O)NCc3ccccn3)c2CN1Cc1ccc(F)c(Cl)c1`, the IC50 amounted to 23 µM in data set [1] and 0.37 µM in data set [2].
As to `CN1CCN(S(=O)(=O)c2cc(O)c(O)c3c2CN(Cc2ccc(F)c(Cl)c2)C3=O)CC1`, the IC50 was determined as 23 µM in data set [1] and 0.4 µM in data set [2]. The CC50 in the data set with HOS worked out at 6.2 µM. Further, the “Ratio EC50” value in data set [3] is on record as 1. In data set [4], this molecule returned an EC50 of 0.043 µM. Besides, the selectivity ratio in data set [5] is 144.
With `NCCN1CCN(S(=O)(=O)c2cc(O)c(O)c3c2CN(Cc2ccc(F)c(Cl)c2)C3=O)CC1`, the IC50 in data set [1] worked out at 21.2 µM; in data set [2], 0.19 µM.
For the molecule `O=C1c2c(O)c(O)cc(S(=O)(=O)N3CCOCC3)c2CN1Cc1ccc(F)c(Cl)c1`, the IC50 in data set [1] was 6.8 µM; in data set [2] it was 0.047 µM. Further, the CC50 in the data set with HOS was determined as 5.3 µM. Further, in data set [3], the “Ratio EC50” value was 2. In data set [4], this molecule gave an EC50 of 0.022 µM. Moreover, the selectivity ratio in data set [5] came out at 241.
Consider `O=C(O)CNS(=O)(=O)c1cc(O)c(O)c2c1CN(Cc1ccc(F)c(Cl)c1)C2=O`, for which the IC50 in data set [1] came out at 11.7 µM; in data set [2] it was 0.08 µM. The CC50 with HOS stood at 107 µM. In addition, the “Ratio EC50” value in data set [3] turned out to be 3. The molecule also came in with an EC50 in data set [4] of 0.929 µM. In addition, the selectivity ratio in data set [5] came out at 115.
For the molecule `CN(CC(=O)O)S(=O)(=O)c1cc(O)c(O)c2c1CN(Cc1ccc(F)c(Cl)c1)C2=O`, the IC50 worked out at 6.9 µM in data set [1] and 0.058 µM in data set [2]. Also, the CC50 in the data set with HOS came out at 95.2 µM. Moreover, the “Ratio EC50” value in data set [3] turned out to be 2. In data set [4], this molecule had an EC50 of 0.14 µM. The selectivity ratio in data set [5] was 680.
Turning to `Cc1c(O)c(O)c2c(c1S(=O)(=O)N(C)C)CN(Cc1ccc(F)c(Cl)c1)C2=O`, the IC50 worked out at 49.7 µM in data set [1] and 2.8 µM in data set [2]. In addition, in the data set on HOS, the CC50 was determined as 6.3 µM. In data set [3], the “Ratio EC50” value is recorded as 2. The molecule further gave an EC50 in data set [4] of 0.322 µM. For the same molecule, the selectivity ratio in data set [5] was found to be 20.
`CCCCc1c(O)c(O)c2c(c1S(=O)(=O)N(C)C)CN(Cc1ccc(F)c(Cl)c1)C2=O`: the IC50 in data set [1] is above 111 µM; in data set [2], 2.3 µM. Further, the CC50 in the data set with HOS amounted to 7 µM. Besides, the “Ratio EC50” value in data set [3] came to 1. In addition, the midpoint of the response in data set [4], the EC50, lay at 3.8 µM. The selectivity ratio in data set [5] came to 2.
With `CC(C)c1c(O)c(O)c2c(c1S(=O)(=O)N(C)C)CN(Cc1ccc(F)c(Cl)c1)C2=O`, the IC50 in data set [1] was above 111 µM; in data set [2] it was 0.19 µM. Also, the CC50 with HOS turned out to be 12.1 µM. This molecule also yielded an EC50 in data set [4] of 3.6 µM. The selectivity ratio in data set [5] turned out to be 3.
Take `CC(C)c1c(O)c(O)c2c(c1S(=O)(=O)N1CCOCC1)CN(Cc1ccc(F)c(Cl)c1)C2=O`: the IC50 in data set [1] is above 111 µM; in data set [2], 0.41 µM. Also, in the data set with HOS, the CC50 is 5.9 µM. For the same molecule, the “Ratio EC50” value in data set [3] is on record as 4. In addition, the EC50 in data set [4] was 3.4 µM. For the same molecule, the selectivity ratio in data set [5] is 2.
As to `O=C1c2c(ccc(O)c2O)CN1Cc1ccc(F)c(Cl)c1`, in data set [3], the “Ratio EC50” value was 1. The molecule further registered an EC50 in data set [4] of 0.447 µM. Moreover, the selectivity ratio in data set [5] turned out to be 12.
